Measured values from ChEMBL document CHEMBL5346890, “Elevated labile iron in castration-resistant prostate cancer is targetable with ferrous iron-activatable antiandrogen therapy” (Eur J Med Chem, 2023).
Active and inactive are the calls of the source. The calls are words filed in the database; no cut-off is given here.

Tests used:
[1] = Cmax in NSG mouse at 10 mg/kg, ip; assay type: ADME, organism-based; set-up: dose 10 mg/kg, route ip; conditions: in vivo
In short: (§1)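 Healthy NSG mice got a single 10 mg/kg intraperitoneal dose. Plasma concentrations of conjugate and released payload were measured over time, with n = 9 or n = 6 mice depending on conjugate. Tmax, Cmax and AUClast (hr•ng/mL) were derived from the plasma profiles.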

[2] = AUClast in NSG mouse at 10 mg/kg, ip; assay type: ADME, organism-based; set-up: dose 10 mg/kg, route ip; conditions: in vivo; in short: as §1
LNCaP [3] = test: Reduction in KLK2 gene expression in human LNCaP cells at 5 uM incubated for 48 hrs by qRT-PCR analysis; assay type: functional, cell-based
In short: (§2)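 Cells were plated in triplicate per condition; drug (0.1% final DMSO) was added after 24 h and left for 48 h. RNA was extracted and 2 μg reverse-transcribed. cDNA was diluted 1:50 and amplified by qPCR with 400 nM primers.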

[4] = Tmax in NSG mouse at 10 mg/kg, ip; assay type: ADME, organism-based; conditions: in vivo; in short: as §1
[5] = Drug concentration in NSG mouse brain at 10 mg/kg, ip measured after 2 hrs; assay type: ADME, organism-based; conditions: read-out: Drug uptake
In short: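 Healthy NSG mice were given a single 10 mg/kg intraperitoneal injection. Brains were collected at set timepoints, including 2 h post-dose. Both the intact conjugate and its released antiandrogen payload were measured in brain tissue, with concentrations expressed as ng/g.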

PC-3 = test: Antiproliferative activity against androgen receptor negative human PC-3 cells assessed as reduction in cell growth at 5 uM measured upto 6 days by CellTiter-Glo assay; assay type: functional, cell-based; conditions: time <= 6.0 day
In short: (§3)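 Cells were seeded at 20,000/well, four replicates per condition, in complete medium with 0.1% DMSO. Compound was added 24 h after seeding at a single concentration of 5 μM (0.2% final DMSO). Viability was read by CellTiter-Glo luminescence (10 min, room temperature, in HBSS) at timepoints up to 144 h (6 days).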

LNCaP [6] = test: Reduction in KLK3 gene expression in human LNCaP cells at 5 uM incubated for 48 hrs by qRT-PCR analysis; assay type: functional, cell-based; in short: as §2
[7] = Metabolic stability in mouse liver microsomes assessed as half life measured upto 60 mins in presence of NADPH by LC/MS/MS analysis; assay type: ADME, Microsome; conditions: 1 h
[8] = Metabolic stability in mouse liver microsomes assessed as intrinsic clearance measured upto 60 mins in presence of NADPH by LC/MS/MS analysis; assay type: ADME, Microsome; conditions: 1 h
[9] = Metabolic stability in human liver microsomes assessed as intrinsic clearance measured upto 60 mins in presence of NADPH by LC/MS/MS analysis; assay type: ADME, Microsome; conditions: 1 h
In short: (§4)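 Human liver microsomes at 0.5 mg/mL protein with 1 mM NADPH, sampled at 0, 15, 30 and 60 min, N = 1. Parent disappearance was followed by LC/MS/MS with verapamil as control. CLint = ln(2)*1000/T1/2/protein concentration (mg/mL).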

[10] = Metabolic stability in human liver microsomes assessed as half life measured upto 60 mins in presence of NADPH by LC/MS/MS analysis; assay type: ADME, Microsome; conditions: 1 h; in short: as §4
LNCaP/AR [11] = test: Antiproliferative activity against human LNCaP/AR cells assessed as reduction in cell growth at 5 uM measured upto 6 days by CellTiter-Glo assay; assay type: functional, cell-based; conditions: time <= 6.0 day
[12] = Kinetic solubility of compound at pH 7.4 by shake flask assay; assay type: physicochemical; conditions: buffer
In short: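 Kinetic solubility of DMSO solutions in phosphate-buffered saline, pH 7.4, by automated miniaturized shake-flask method. Quantitation was by chemiluminescent nitrogen detection.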

LNCaP C4-2B = test: Antiproliferative activity against androgen receptor positive human LNCaP C4-2B cells assessed as reduction in cell growth at 5 uM measured upto 6 days by CellTiter-Glo assay; assay type: functional, cell-based; conditions: time <= 6.0 day; in short: as §3
LNCaP/AR [13] = test: Antiproliferative activity against human LNCaP/AR cells assessed as reduction in cell growth measured after 3 days by CellTiter-Glo assay; assay type: functional, cell-based; conditions: dose 0.1-25 µM, time 3.0 day
In short: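 LNCaP-AR cells (AR-overexpressing) were seeded at 20,000/well, four replicates, in 0.1% DMSO complete medium. Drug was added 24 h later across 0.1–25 μM (0.2% final DMSO) for three days. Viability was measured by CellTiter-Glo luminescence after 10 min at room temperature.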

SMILES | Cmax [1] [ng/mL] | AUC(0-t) [2] [µg·h/mL] | Activity (LNCaP [3]) | Tmax [4] [min] | concentration at 2 h [5] [ng/g] | Activity (PC-3) | Activity (LNCaP [6]) | t1/2 [7] [min] | CLH [8] [µL/min/mg] | CLH [9] [µL/min/mg] | t1/2 [10] [min] | Activity (LNCaP/AR [11]) | Kinetic_solubility [12] [µM] | Activity (LNCaP C4-2B) | Activity (LNCaP/AR [13])
CNC(=O)c1ccc(N2C(=S)N(c3cnc(C#N)c(C(F)(F)F)c3)C(=O)C23CCC3)cc1F [APALUTAMIDE] | 4330 | 4490 | Active | 240 | 808 | inactive | Active |  |  |  |  |  |  |  | 
N#Cc1ccc(N2C(=O)C3(CCC3)N(c3ccc(O)cc3)C2=S)cc1C(F)(F)F |  |  |  |  |  | inactive |  |  |  |  |  |  |  |  | 
N#Cc1ncc(N2C(=O)C3(CCC3)N(c3ccc(OC4CCN(C(=O)O[C@H]5CCC[C@@]6(C5)OOC5(O6)C6CC7CC(C6)CC5C7)CC4)nc3)C2=S)cc1C(F)(F)F (some centres undefined) |  |  |  |  |  |  |  | 34.5 | 40.2 |  |  |  |  |  | 
CN(CCN(C)C(=O)O[C@@H]1CCC[C@]2(C1)OOC1(O2)C2CC3CC(C2)CC1C3)C(=O)Oc1ccc(N2C(=S)N(c3ccc(C#N)c(C(F)(F)F)c3)C(=O)C23CCC3)cc1 (some centres undefined) | 346 | 81.1 | Active | 30 |  | inactive | Active |  |  | 25.9 | 53.4 | Active | 2.3 | Active | Dose-Dependent Effect
N#Cc1ncc(N2C(=O)C3(CCC3)N(c3ccc(OC4CCN(C(=O)O[C@@H]5CCC[C@]6(C5)OOC5(O6)C6CC7CC(C6)CC5C7)CC4)nc3)C2=S)cc1C(F)(F)F (some centres undefined) | 641 | 158 | Active | 30 |  | inactive | Active | 48.2 | 28.8 |  |  | Active | < 0.4 | Active | 
N#Cc1ncc(N2C(=O)C3(CCC3)N(c3ccc(OC4CCNCC4)nc3)C2=S)cc1C(F)(F)F |  |  |  |  |  | inactive |  |  |  |  |  |  |  |  | 
